# WT yeast gro inh = growth inhibition of WT yeast, mitochondrial fusion screen; mitochondrial fusion phenotypic screen, WT strain; inhibition, % at 10 µM; 190,000 compounds, 2.1% hits; AID 1362; in the data active = inhibition above about 58%; tested in S. cerevisiae
# L major viab = inhibitors of Leishmania major promastigote growth. 200,000 compounds, 9% hits. Leishmania major promastigotes, resazurin fluorescence viability. inhibition, % at 10 µM. AID 1063;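 note: promastigotes grown with compound for 44 hours at 28 °C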
# G6PDH CS = L. mesenteroides G6PDH inhibition counter-screen; Purified L. mesenteroides G6PDH, diaphorase/resazurin coupled fluorescence, 45 min; inhibition, % at 5 µM; 200,000 compounds, 0.12% hits
# Diaphorase inh = counter-screen for diaphorase-based assays: diaphorase inhibitors and chemical oxidizers. inhibition, % at 20 µM. diaphorase resazurin-to-resorufin fluorescence, NADH, 16 min; bacterial (C. kluyveri) enzyme, not human. 190,000 compounds, 0.69% hits;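 active = primary screen inhibition at 20 µM above a set limit, cut at about 50% in these data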;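 note: plate controls were DMSO with full reaction for no effect and wells lacking NADH for full effect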
#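 material = Clostridium kluyveri diaphorase enzyme | amount = 0.14 U/mL diaphorase, enzyme working solution | schedule = incubation 16 min, room temperature | detection = fluorescence of resorufin formed from resazurin, Ex 544/Em 590 nm | benchmarks = positive control minus NADH, DMSO neutral control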
# Diaph act CS = diaphorase activation or chemical reduction counter-screen. Diaphorase/resazurin coupled assay, resorufin fluorescence, 16 min; active compounds read high; 1 = vehicle wells, 0 = NADH-free wells. activation factor at 20 µM. 190,000 compounds, 0.005% hits;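 active = diaphorase activity raised at least twofold by the compound at 20 µM; inactive = activation factor below 2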
#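 Test system: Clostridium kluyveri diaphorase, purified enzyme; input: enzyme 0.07 U/mL final; buffer or medium: 50 mM HEPES pH 7.4 with 4.542 mM MgCl2, 0.005% Tween 20; also added: 0.114 mM NADH and 0.1 mM resazurin, final amounts; schedule: 16 min enzyme reaction, ambient temperature; technique: fluorescence of resorufin, 544 nm excitation, 590 nm emission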
# * = called active by the depositor; · = no result shown. Most compounds without a hit are left out; they make up all but 11% or so of the library. Cut-off read from the data, not from the text of the source, unless noted: active = inhibition above about 50%; inactive = the rest.
SMILES,WT yeast gro inh,L major viab,G6PDH CS,Diaphorase inh,Diaph act CS
O=C(Nc1cccnc1)Nc1cc(Cl)cc(Cl)c1,77.4*,28.8,12.4,31.5,0.7
Cc1ccc(N(Cc2ccccc2F)S(C)(=O)=O)cc1C,6.4,19.5,4.3,10.0,0.9
CCn1cc(/C=N/NC(=O)c2ccc3c(c2)OCO3)cn1,-9.0,-5.9,7.5,5.5,0.9
O=S(=O)(NCc1ccccc1)c1cccs1,5.5,5.0,3.0,0.8,1
C=CCc1ccccc1OCC(CN1CCCCC1)OC(C)=O (centres undefined),-4.8,65.4*,1.1,-0.4,1
CCCCCCOc1ccc(NC(=O)CC2C(=O)N(CC)C(=S)N2Cc2ccco2)cc1 (centres undefined),61.7*,65.7*,-4.7,21.1,0.8
Cc1ccc(OCCOCCN2CCCCC2)c([N+](=O)[O-])c1,1.9,70.3*,13.7,-9.6,1.1
FC(F)(F)c1nnc2ccc(NCc3ccccc3)nn12,1.7,0.5,5.5,4.7,1
CCSC1=NC(C)(C)C=C(/C=C/c2ccc(Cl)cc2Cl)N1,59.9*,100.1*,11.4,-3.5,1
CCOc1ccccc1NC(=S)NCC1CCCO1 (centres undefined),2.2,50.9*,6.1,9.1,0.9
CCOc1ccccc1NC(=O)CCC(=O)Nc1ccc2nc(N3CCN(C)CC3)cc(C)c2c1,19.1,74.0*,-3.2,1.6,1
CC(=O)NCC(=O)N1CCCC(C(=O)c2ccc(-c3ccccc3)c(F)c2)C1 (centres undefined),4.4,-7.3,5.2,5.3,0.9
O=c1c2ccccc2nc2n1CCN2Cc1ccc(Cl)cc1,3.4,-7.8,-12.4,11.3,0.9
CSC1=NC(C)(C)C=C(/C=C/c2ccc(Cl)cc2)N1,21.4,100.4*,9.1,8.6,0.9
CC1CN(CC(O)COCc2ccc3c(c2)OCO3)CC(C)O1 (centres undefined),-5.9,69.0*,5.8,-7.1,1.1
COc1cccc2sc(Nc3nc(-c4ccncc4)cs3)nc12,5.6,22.1,1.5,-5.8,1.1
Cc1cc(N2CCOCC2)nc2ccc(NC(=O)CCC(=O)N3CCCCC3)cc12,-7.0,2.2,4.6,11.9,0.9
O=C(NCc1ccc2c(c1)OCO2)c1ccc(CS(=O)(=O)Cc2cccc(Cl)c2)o1,-10.0,79.0*,-14.1,15.7,0.8
CSCCC(NS(=O)(=O)c1ccc(Cl)cc1)C(=O)OCC(=O)c1ccc(F)cc1 (centres undefined),-1.6,-6.3,8.3,21.1,0.8
O=C(c1ccc(Cl)c([N+](=O)[O-])c1)N(c1ccccn1)c1ccccn1,4.6,70.3*,16.4,12.1,0.9
Cc1[nH]c2ccccc2c1CN1CCC(Cc2ccccc2)CC1,18.4,100.4*,-2.7,-11.9,1.1
COc1ccc(C2C(C(=O)NCC3CCCO3)c3cc(OC)c(OC)cc3C(=O)N2C)cc1OC (centres undefined),10.9,-2.7,-6.5,16.6,0.8
O=c1[nH]c(-c2ccc3c(c2)OCO3)nc2c1sc(=S)n2-c1ccccc1,-2.8,51.4*,-0.3,9.5,0.9
CC(=O)N1CCN(C2=Nc3cccc4cccc2c34)CC1,-2.3,-1.8,56.2*,33.7,0.7
CCOCCCNC(=S)Nc1ccc(S(N)(=O)=O)cc1,-13.7,-4.7,0.5,4.7,1
SMILES,WT yeast gro inh,L major viab,G6PDH CS,Diaphorase inh,Diaph act CS
Cc1cc(/C=N/NC(=O)c2ccncc2)c(C)n1-c1ccccc1,9.5,-2.5,-5.2,13.3,0.9
Cn1c(=O)c(C(=O)COc2ccc(F)cc2Cl)c(N)n(Cc2ccccc2)c1=O,-2.0,56.0*,1.7,29.8,0.7
Nc1nc(-c2ccccn2)nc(N)c1Cc1c(F)cccc1Cl,5.6,100.6*,19.7,-3.6,1
CC(C)CCn1cnc2c(c1=O)c1nc3ccccc3nc1n2Cc1ccc2c(c1)OCO2,-4.5,5.6,8.1,-1.8,1
Cc1nc(SCC(=O)NCCc2ccc(Cl)cc2)nc(C)c1C,15.7,-3.4,6.3,7.5,0.9
Cc1cccc(C(=O)NC(=S)Nc2ccccc2C(F)(F)F)c1,-6.8,47.7,-9.6,16.4,0.8
CC(C)NC(=S)N/N=C/C1=CCC2CC1C2(C)C (centres undefined),72.8*,99.7*,3.6,25.6,0.7
O=C(Nc1ccccc1)N1CCN(c2cccc(C(F)(F)F)c2)CC1,15.8,89.6*,8.8,20.1,0.8

# High-throughput results deposited in PubChem by several laboratories.
